Experimental data from publication PMC4120670 (Kidney International, 2014).
One block for each molecule: values may come before it.

Experiments:
OAT2 [1] = molecular target: T1, OAT2 (Homo sapiens, UniProt Q9Y694); test: Inhibition of OAT2 transport of 3′,5′-cyclic GMP; assay type: cell-based
T1 sequence (Q9Y694 1-548): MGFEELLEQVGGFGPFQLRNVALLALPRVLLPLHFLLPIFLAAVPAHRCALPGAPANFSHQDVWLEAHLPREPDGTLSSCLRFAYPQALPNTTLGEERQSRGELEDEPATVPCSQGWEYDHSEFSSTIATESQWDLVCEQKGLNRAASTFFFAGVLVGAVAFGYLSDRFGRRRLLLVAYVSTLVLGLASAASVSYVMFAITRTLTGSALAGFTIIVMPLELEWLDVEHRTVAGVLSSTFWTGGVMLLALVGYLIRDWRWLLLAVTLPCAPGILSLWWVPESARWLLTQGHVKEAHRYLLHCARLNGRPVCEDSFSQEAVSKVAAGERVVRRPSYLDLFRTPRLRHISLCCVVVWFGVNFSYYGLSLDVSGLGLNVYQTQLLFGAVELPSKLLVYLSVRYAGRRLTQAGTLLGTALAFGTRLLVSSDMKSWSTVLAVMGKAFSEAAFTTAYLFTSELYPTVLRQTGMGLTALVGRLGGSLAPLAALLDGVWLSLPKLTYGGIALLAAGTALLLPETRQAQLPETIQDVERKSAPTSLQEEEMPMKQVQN

[2] = more modest effects, clinical; cited from earlier work
OCT2 = molecular target: T2, OCT2 (Homo sapiens, UniProt O15244); test: Inhibition of OCT2 transport of tetraethylammonium; assay type: cell-based
T2 sequence (O15244 1-555): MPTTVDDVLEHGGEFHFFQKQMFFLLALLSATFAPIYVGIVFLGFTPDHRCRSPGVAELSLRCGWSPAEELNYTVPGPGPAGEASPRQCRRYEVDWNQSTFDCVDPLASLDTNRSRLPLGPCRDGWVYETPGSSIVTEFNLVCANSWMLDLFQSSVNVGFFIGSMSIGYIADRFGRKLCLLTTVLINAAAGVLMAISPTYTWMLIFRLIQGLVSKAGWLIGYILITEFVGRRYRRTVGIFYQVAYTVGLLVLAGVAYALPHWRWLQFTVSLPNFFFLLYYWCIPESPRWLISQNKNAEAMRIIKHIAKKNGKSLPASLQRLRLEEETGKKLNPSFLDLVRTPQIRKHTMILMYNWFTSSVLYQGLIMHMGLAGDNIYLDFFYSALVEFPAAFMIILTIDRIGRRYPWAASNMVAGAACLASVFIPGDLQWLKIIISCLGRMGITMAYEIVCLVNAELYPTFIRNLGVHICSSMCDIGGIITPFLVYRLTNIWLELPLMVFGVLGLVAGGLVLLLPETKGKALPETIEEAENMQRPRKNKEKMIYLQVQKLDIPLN

OAT2 [3] = molecular target: T1, OAT2; test: Creatinine transport by OAT2 in transiently transfected MDCKII cells; assay type: cell-based
MATE1 = molecular target: T3, MATE1 (Homo sapiens, UniProt Q96FL8); test: Creatinine transport by MATE1 in transiently transfected MDCKII cells; assay type: cell-based
T3 sequence (Q96FL8 1-570): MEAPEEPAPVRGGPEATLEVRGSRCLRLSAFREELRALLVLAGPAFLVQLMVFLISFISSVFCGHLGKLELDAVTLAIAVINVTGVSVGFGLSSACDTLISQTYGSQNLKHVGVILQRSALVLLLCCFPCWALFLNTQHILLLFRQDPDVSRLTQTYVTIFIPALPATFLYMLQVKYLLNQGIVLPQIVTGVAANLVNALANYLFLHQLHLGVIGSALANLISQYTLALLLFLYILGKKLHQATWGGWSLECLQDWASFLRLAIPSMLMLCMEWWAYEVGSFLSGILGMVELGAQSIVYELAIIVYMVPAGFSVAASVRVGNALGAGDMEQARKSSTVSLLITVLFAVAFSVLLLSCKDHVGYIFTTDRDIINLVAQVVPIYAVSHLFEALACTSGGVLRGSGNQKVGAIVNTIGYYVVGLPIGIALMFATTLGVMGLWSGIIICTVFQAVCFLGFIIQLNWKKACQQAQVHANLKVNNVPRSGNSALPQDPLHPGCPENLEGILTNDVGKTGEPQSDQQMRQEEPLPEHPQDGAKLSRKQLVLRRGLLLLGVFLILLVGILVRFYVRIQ
Procedure, shortened: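 Transiently transfected polarized MDCKII cells were preincubated 20 min in Hank's balanced salt solution with 30 mmol/l NH4Cl. Uptake was started by adding creatinine, 31 μmol/l to 20 mmol/l, to the chamber matching the transporter's apical or basolateral expression. Cells were washed four times with ice-cold PBS and extracted in 1:1 acetonitrile:water. Intracellular substrate was counted radiometrically. Kinetic constants were fitted from concentration dependence over n⩾3 independent experiments.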

MATE2-K [4] = molecular target: T4, MATE2-K (Homo sapiens, UniProt Q86VL8); test: Creatinine transport by MATE2-K in transiently transfected MDCKII cells; assay type: cell-based
T4 sequence (Q86VL8 1-566 isoform Q86VL8-3): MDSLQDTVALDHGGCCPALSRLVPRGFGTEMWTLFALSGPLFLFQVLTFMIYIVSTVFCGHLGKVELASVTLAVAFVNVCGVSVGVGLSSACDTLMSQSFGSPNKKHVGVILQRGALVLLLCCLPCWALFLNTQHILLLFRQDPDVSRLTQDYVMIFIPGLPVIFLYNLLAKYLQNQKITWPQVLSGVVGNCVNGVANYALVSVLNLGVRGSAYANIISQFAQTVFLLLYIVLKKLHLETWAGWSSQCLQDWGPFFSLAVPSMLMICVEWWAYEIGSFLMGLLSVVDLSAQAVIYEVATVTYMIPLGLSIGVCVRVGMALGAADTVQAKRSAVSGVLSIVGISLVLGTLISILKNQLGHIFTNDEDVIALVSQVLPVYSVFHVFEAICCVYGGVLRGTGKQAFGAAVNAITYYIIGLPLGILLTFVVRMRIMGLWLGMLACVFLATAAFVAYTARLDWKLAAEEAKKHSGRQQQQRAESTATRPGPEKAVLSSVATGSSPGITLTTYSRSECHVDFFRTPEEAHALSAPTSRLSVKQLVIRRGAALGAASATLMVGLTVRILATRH

OAT3 [5] = molecular target: T5, OAT3 (Homo sapiens, UniProt Q8TCC7); assay type: cell-based; details: transiently transfected HEK293 cells; data not shown
T5 sequence (Q8TCC7 1-542): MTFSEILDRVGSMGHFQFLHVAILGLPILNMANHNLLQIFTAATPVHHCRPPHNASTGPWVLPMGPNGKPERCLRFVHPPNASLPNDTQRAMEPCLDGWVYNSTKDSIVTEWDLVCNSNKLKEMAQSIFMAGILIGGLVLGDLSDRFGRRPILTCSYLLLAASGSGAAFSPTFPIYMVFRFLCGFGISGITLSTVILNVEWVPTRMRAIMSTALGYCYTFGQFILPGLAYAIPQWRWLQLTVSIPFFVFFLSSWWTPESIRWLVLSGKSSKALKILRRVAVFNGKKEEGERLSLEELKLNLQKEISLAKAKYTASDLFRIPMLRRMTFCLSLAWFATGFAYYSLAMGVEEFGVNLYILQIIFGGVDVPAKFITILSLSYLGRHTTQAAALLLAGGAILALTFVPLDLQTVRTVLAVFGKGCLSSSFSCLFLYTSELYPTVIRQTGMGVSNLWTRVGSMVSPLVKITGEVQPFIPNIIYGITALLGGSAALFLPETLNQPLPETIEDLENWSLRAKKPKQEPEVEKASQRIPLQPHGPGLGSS

OAT3 [6] = molecular target: T5, OAT3; details: human OAT3, transiently transfected HEK293 cells; cited from earlier work
OCT3 = molecular target: T6, OCT3 (Homo sapiens, UniProt O75751); test: Inhibition of OCT3 transport of 1-methyl-4-phenylpyridinium; assay type: cell-based
T6 sequence (O75751 1-556): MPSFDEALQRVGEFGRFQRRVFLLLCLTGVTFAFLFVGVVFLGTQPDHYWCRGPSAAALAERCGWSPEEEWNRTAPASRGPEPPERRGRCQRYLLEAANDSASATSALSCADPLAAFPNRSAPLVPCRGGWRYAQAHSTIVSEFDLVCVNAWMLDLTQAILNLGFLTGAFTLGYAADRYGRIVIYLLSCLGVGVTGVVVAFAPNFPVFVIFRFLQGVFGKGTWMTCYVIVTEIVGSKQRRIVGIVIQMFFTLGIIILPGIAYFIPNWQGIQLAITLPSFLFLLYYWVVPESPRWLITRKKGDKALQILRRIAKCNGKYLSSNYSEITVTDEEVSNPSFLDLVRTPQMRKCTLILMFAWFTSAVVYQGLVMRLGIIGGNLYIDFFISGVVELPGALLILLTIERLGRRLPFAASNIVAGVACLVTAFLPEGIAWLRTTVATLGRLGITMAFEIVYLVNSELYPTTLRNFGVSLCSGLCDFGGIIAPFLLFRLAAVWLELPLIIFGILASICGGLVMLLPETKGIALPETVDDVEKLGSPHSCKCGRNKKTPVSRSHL

MATE2-K [7] = molecular target: T4, MATE2-K; test: Inhibition of MATE2-K transport of tetraethylammonium; assay type: cell-based
[8] = most prominent effects, clinical; cited from earlier work
[9] = substrate: CN1CC(=O)NC1=N; test: Creatinine transport by OCT2 in transiently transfected MDCKII cells; assay type: cell-based, human; details: other: creatinine transport by OCT2, transiently transfected cells
[10] = substrate: CN1CC(=O)NC1=N; test: Creatinine transport by OCT3 in transiently transfected MDCKII cells; assay type: cell-based, human; details: other: creatinine transport by OCT3, transiently transfected cells
[11] = substrate: CN1CC(=O)NC1=N; test: Creatinine transport by OAT2 in transiently transfected MDCKII cells; assay type: cell-based, human; details: other: creatinine transport by OAT2, transiently transfected cells

Molecule: CC(C)c1nc(CN(C)C(=O)N[C@H](C(=O)N[C@@H](Cc2ccccc2)C[C@H](O)[C@H](Cc2ccccc2)NC(=O)OCc2cncs2)C(C)C)cs1 [Ritonavir, ritonavir]
Concentration-dependent inhibition of OAT2-dependent transport (OAT2 [1]; model substrate, curve could not be generated): lack of concentration-dependent inhibition

Molecule: Cc1cc(/C=C/C#N)cc(C)c1Nc1ccnc(Nc2ccc(C#N)cc2)n1 [Rilpivirine, rilpivirine]
Serum creatinine increases [2]: ~0.1 mg/dL

IC50 (OCT2): 68 ± 5.2 µM
Molecule: COc1cc(Cc2cnc(N)nc2N)cc(OC)c1OC [Trimethoprim, trimethoprim]

Vmax (OAT2 [3]; creatinine transport by OAT2): 117 × 10^4 pmol/min per mRNA copy number
Transport rate for OAT2 relative to OCT2 (OAT2 [3]; physiological creatinine concentration (100 μmol/l), faster than OCT2): 4.7 fold
Transport rate for OAT2 relative to OCT3 (OAT2 [3]; physiological creatinine concentration (100 μmol/l), faster than OCT3): 2.3 fold
Vmax (MATE1; creatinine transport by MATE1): >2 × 10^4 pmol/min per mRNA copy number
Km (MATE1; human, transiently transfected MDCKII cells expressing MATE1): > 2 mM
Vmax (MATE2-K [4]; creatinine transport by MATE2-K): >20 × 10^4 pmol/min per mRNA copy number
Km (MATE2-K [4]; human, transiently transfected MDCKII cells expressing MATE2-K): > 2 mM
Molecule: CN1CC(=O)NC1=N [creatinine]
OAT3-dependent transport of creatinine (OAT3 [5]): no OAT3-dependent transport of creatinine was observed
Increase in creatinine accumulation over mock transfection (OAT3 [6]): 60%

IC50 (OAT2 [1]): 72.8 ± 17 µM
IC50 (OCT2): 135 ± 16 µM
IC50 (OCT3): 87.7 ± 55.1 µM
IC50 (MATE2-K [7]): 46.6 ± 7.23 µM
Molecule: CN/C(=N/CCSCc1nc[nH]c1C)NC#N [Cimetidine, cimetidine]
Decreases in creatinine clearance [8]: 15–34 ml/min per 1.73 m^2

B1: OCT2 (Homo sapiens) (protein)
chain: T2 sequence (O15244 1-555)
Km [9]: 1860 ± 370 µmol/L

B2: OCT3 (Homo sapiens) (protein)
chain: T6 sequence (O75751 1-556)
Km [10]: 1320 ± 380 µmol/L

B3: OAT2 (Homo sapiens) (protein)
chain: T1 sequence (Q9Y694 1-548)
Km [11]: 986 ± 177 µmol/L
